# Only some compounds are listed: those with a hit (about 2.6% of all), similar ones and a draw of the others.
# FN deposit inh – fibronectin deposition inhibition | AID 743247 | AH1F fibroblasts, Alexa488-fibronectin deposition fluorescence, overnight | inhibition, % at 12.6 µM | 350,000 compounds, 0.086% hits;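 active means mean inhibition across replicates of 30% or more, regardless of how many single replicates reach that level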
#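 test system = AH1F fibroblasts assembling fluorescent fibronectin matrix | quantity = 10000 AH1F cells per well | buffer or medium = DMEM plus 2% serum, read in PBS | doses = single dose, pinned | incubation = 1 h cell attachment, overnight exposure to compound and label | detection = fluorescence at 485 nm excitation, 525 nm emission | read-out basis = inhibition from reduced deposited-fibronectin fluorescence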
# rRNA inh HTS – selective bacterial rRNA inhibition in E. coli; GFP signal change (wild-type ribosome), % (concentration not given with the values); E. coli WT GFP vs humanized-ribosome RFP mutants, fluorescence, 24 h; active compounds read low; DMSO median 0, no signal -100; 350,000 compounds, 1.6% hits; AID 720706;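 active means significant combined selectivity score with lowered wild-type GFP, culture density cut under 30%, mutant RFP and density less affected; inactive means any of these conditions unmet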
# miR122 inh – inhibitors of miR-122 in Huh7 cells; Huh7 miR-122 Renilla luciferase sensor, 48 h; neutral wells = 0, positive control = 100; activation (reporter increase), % at 12.5 µM; 340,000 compounds, 0.3% hits; AID 602342;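 active means mean replicate activation score at least 90 and every replicate individually at or above 90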;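 further: higher luciferase means less miR-122 activity so hits act as miR-122 inhibitors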
# Vif imaging – HIV Vif inhibition; AID 602346; inhibition, % at 7.49 µM; HEK293T cells, Vif self-association by quenched fluorescence, imaging, 24 h; 340,000 compounds, 0.35% hits; in the data active means inhibition above about 50%, passing the limit was not always enough
# S100A4 MyoIIA – S100A4-myosin IIA interaction inhibition; P26447; S100A4/TAMRA-MyoIIA peptide fluorescence polarization; inhibition, % at 10.7 µM; 360,000 compounds, 0.14% hits; AID 652163;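 active means mean inhibition of at least 70% across replicates, with every replicate also reaching that level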
# Target sequence (P26447 whole entry, looked up): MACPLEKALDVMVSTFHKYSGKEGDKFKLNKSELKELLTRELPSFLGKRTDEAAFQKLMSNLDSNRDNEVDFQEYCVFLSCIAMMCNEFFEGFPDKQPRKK
#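 Assay system: human S100A4 monomer with TAMRA-labelled myosin IIA peptide / Buffer or medium: Calcium-containing HEPES buffer, pH 7.2 / Reagent: TAMRA-labelled myosin IIA heavy-chain peptide probe, 5 nM / Compound: one dose per compound / Timing: polarization read 5 min after assay mix addition, stable 5–60 min / Benchmarks: neutral control DMSO, positive control TFP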
# HIV Env fusion – HIV envelope-mediated fusion inhibition | AID 651610 | inhibition, % at 12.3 µM | 360,000 compounds, 1.1% hits | HeLa-JRFL Env/CEM21 cell fusion, luciferase;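 active means mean replicate inhibition score of at least 50 and every replicate individually at or above 50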
# Hits are given with their value; - = inactive; . = no result given; + = active, no number; [ ] = dose if it differs, or a comment.
SMILES,FN deposit inh,rRNA inh HTS,miR122 inh,Vif imaging,S100A4 MyoIIA,HIV Env fusion
COCCCNC(=O)Cc1c(C)c2c(cc(C)c3c(C(C)(C)C)coc32)oc1=O,-,-,90,-,-,-
CCOc1ccc(-c2[nH]ncc2-c2ccc(OC)c(OC)c2)c(O)c1,-,.,-,-,.,66.6
O=C(COc1cccc(F)c1)N1c2ccccc2Sc2ccccc21,.,.,-,-,.,.
Cc1ccc(S(=O)(=O)NC(=NCC(=O)O)c2ccc(F)cc2)cc1,.,.,-,-,.,-
O=C(C1CCC1)N1CCc2cc(S(=O)(=O)NCc3ccco3)ccc21,.,.,177,.,.,.
O=C(Nc1ccccc1Cl)c1ccccc1CC(O)(c1ccccc1)c1ccccc1,-,-,.,-,-,93
O=C(C[C@H]1C=C[C@@H](NC(=O)C2CCC2)[C@@H](CO)O1)NCCCN1CCOCC1,-,-,-,.,-,-
CC1CCN(S(=O)(=O)c2ccc(NC(=O)c3ccncc3)cc2)CC1,.,-,-,-,-,-
CCOC(=O)c1ccc2[nH]c3c(c2c1)CCCC3O (stereo not given),-,-32,.,-,-,-
O=C(Nc1ccccc1)ON=C1c2ccccc2-c2ccccc21,.,-35,.,-,-,.
CC1=C([N+](=O)[O-])C(c2ccccc2)C2=C(N1)c1ccccc1C2=O (stereo not given),-,.,-,-,.,120
CCC(=O)Nc1ccc2c(c1)C(=O)N(C)[C@H]1CC[C@@H](CC(=O)NCc3ccccc3)O[C@H]1CO2,-,-,-,.,-,-
C[C@H](CO)N1C[C@H](C)[C@H](CN(C)S(=O)(=O)c2ccc(Cl)cc2)OCCCC[C@H](C)Oc2ccc(NC(=O)Nc3cccc4ccccc34)cc2C1=O,-,-,-,.,-,-
CO[C@H](CN(C)C(=O)c1ccc2c(c1)OCO2)[C@H](C)CN([C@@H](C)CO)S(=O)(=O)c1ccc(F)cc1,-,-,.,.,-,.
CCCc1nnc(NC(=O)c2cc3ccccc3oc2=O)s1,.,.,-,-,.,.
C[C@@H]1CN([C@@H](C)CO)C(=O)Cc2cc(NC(=O)NC3CCCCC3)ccc2O[C@H]1CN(C)C(=O)Nc1ccc2c(c1)OCO2,.,-,-,.,-,-
CCC1(c2ccccc2)NC(=O)N(CC(=O)Nc2cc(S(=O)(=O)N3CCCCC3)ccc2OC(C)C)C1=O (stereo not given),-,-,-,-,-,98.0
O=C(C[C@@H]1CC[C@@H]2[C@H](COC[C@H](O)CN2C(=O)c2cccnc2)O1)NCc1ccc(Cl)cc1,-,-,-,.,94,-
CC(C)NC(=O)N1CC2(C1)[C@@H](c1ccccc1)[C@@H](CO)N2CCC(F)(F)F,.,-,.,.,-,.
Cn1c(SCc2nc(-c3ccc(Cl)cc3)no2)nnc1-c1cccs1,-,-,-,-,-,83
Cc1ccccc1-n1ncc2c(SCC(=O)N3c4ccccc4CC3C)ncnc21 (stereo not given),.,-26,-,-,-,.
COCCCNc1ncnc2ccc(C)cc12,-,.,-,-,.,-
CC1Cc2cc(/C=C3/SC(=S)NC3=O)ccc2O1 (stereo not given),-,-20,-,-,-,-
O=C1N[C@H](Cc2ccccc2)COCc2cnnn2CC[C@H]1Cc1cccc(F)c1,-,-,.,.,.,.
O=c1c2ccccc2nc(/C=C/c2ccc([N+](=O)[O-])o2)n1CCCO,.,.,-,+,.,.
SMILES,FN deposit inh,rRNA inh HTS,miR122 inh,Vif imaging,S100A4 MyoIIA,HIV Env fusion
C[C@@H]1CCCCO[C@@H](CN(C)C(=O)C2CCCCC2)[C@@H](C)CN([C@@H](C)CO)C(=O)c2cc(NC(=O)c3ccccc3)ccc2O1,.,-,-,.,-,-
Cc1cc(C)c(S(=O)(=O)N2CCCCC2)cc1N(C)S(=O)(=O)c1ccc(Cl)cc1,-,.,-,.,.,95
O=C(O)c1ccc(N/N=C/c2ccncc2)cc1,-,-,.,-,-,-
C[C@H]1CN([C@@H](C)CO)C(=O)c2cc(C#CC3CC3)cnc2O[C@@H]1CN(C)C(=O)c1ccccc1,.,-,-,.,-,-
CC(C)NC(=S)N(C)C1(c2ccccc2Cl)CCCCC1=O (stereo not given),-,.,.,-,.,-
O=C(Cc1ccccc1)N1C[C@H]2[C@@H](c3ccccc31)[C@H](CO)N2C(=O)Nc1ccc(F)cc1,.,-,-,.,-,.
COc1ccc(CN2CC3(CN(C(C)=O)C3)c3c([nH]c4cc(OC)ccc34)[C@@H]2CO)cc1,.,-,.,.,-,-
Cc1oc(C(=O)O)cc1COc1ccc2c(C)cc(=O)oc2c1,-,.,-,-,.,-
O=C(O)c1cccc(COc2ccc3c(c2)CCC3)c1,-,-,-,-,-,85
C[C@@H]1CN([C@@H](C)CO)C(=O)c2cccc(NC(=O)C3CCOCC3)c2O[C@H]1CN(C)Cc1ccncc1,-,-,-,.,-,-
CSCCC(NS(=O)(=O)c1ccc2c(c1)oc(=O)n2C)C(=O)NC1CCN(Cc2ccccc2)CC1 (stereo not given),.,-,-,-,-,-
O=C(c1ccc(Cl)s1)N1CCN(c2nc3ccccc3s2)CC1,-,-,-,-,-,77
Cn1c(SCc2ccccc2)nc(N)c(N=O)c1=O,-,-20.5,-,-,-,-
C[C@@H]1CCCCO[C@@H](CN(C)Cc2ccc(C(F)(F)F)cc2)[C@H](C)CN([C@H](C)CO)C(=O)c2cc(NC(=O)c3ccccc3)ccc2O1,.,-,-,.,-,79[16.7 µM]
COc1cc2ccc(-c3ccc4ccccc4n3)cc2cc1OC,.,-,.,-,-,-
COc1ccc(NS(=O)(=O)c2ccc(N/N=C(\C)c3ccncc3)c([N+](=O)[O-])c2)cc1,-,-23,.,-,-,-
C[C@H]1CN([C@@H](C)CO)C(=O)c2cccc(NC(=O)Nc3cccc4ccccc34)c2O[C@H]1CN(C)C(=O)Nc1ccccc1,.,-,-,.,-,-
CC(=O)c1cccc(NC(=O)Nc2ccc(C(=O)N3CCOCC3)cc2)c1,-,.,-,-,.,63
CC1CCCC(NC(=O)CCN2C(=O)COc3ccccc32)C1C (stereo not given),-,-,-,50.2,-,-
C=CCOc1ccc(CN(C)CC(=O)Nc2ccccc2[N+](=O)[O-])cc1,-,-24,-,-,-,-

# Source: PubChem BioAssay (Broad Institute)
